Results: paper PMC7359933 (Clinical and Translational Science, 2020)
Read-outs that look alike come from different tables or passages of the source. Marks after values point to notes of the source that are not given here.

What was measured:
healthy volunteers [1] = assay: Thorough QT/QTc study part 2: Holter ECG, Fridericia-corrected QT interval; format: in vivo, human
Summary of the method: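 Healthy subjects, randomized four-period crossover with 10-day washouts, fed: oral fostemsavir 1,200 mg q.d. or 2,400 mg b.i.d. for 7 days, placebo b.i.d., or single moxifloxacin 400 mg on day 7. Triplicate ECGs from 24-h Holter, read centrally. Baseline is the mean of day-1 predose readings; readings 0.5–22.25 h post-dose on day 7. Linear mixed model gives 90% CI; bound 10 msec; assay sensitivity >5 msec at 2–4 h.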

healthy volunteers [2] = tested on: healthy volunteers; parameters: species or system human; conditions: at observed mean TMR Cmax, healthy adults
healthy volunteers [3] = assay: Adverse events and discontinuations in thorough QT study part 2; format: in vivo, human
healthy volunteers [4] = assay: Thorough QT study part 1 sentinel cohort safety; format: in vivo, human; conditions: fostemsavir 2,400 mg b.i.d. for 7 days (n = 6)
healthy volunteers [5] = conditions: total daily fostemsavir dose of 20–2,400 mg ref 10; cited from earlier work
HIV‐1 = conditions: cited from earlier work
[6] = tested on: heavily treatment‐experienced subjects; conditions: treated for 96 weeks, BRIGHTE, fostemsavir 600 mg b.i.d. ref 23; cited from earlier work
[7] = TMR after FTR 600 mg b.i.d., N = 16, healthy adults ref 21; cited from earlier work
[8] = fostemsavir 1,200 mg q.d., at 6 hours postdose
[9] = fostemsavir 2,400 mg b.i.d., at 5 hours post‐AM dose

COc1cnc(-n2cnc(C)n2)c2c1c(C(=O)C(=O)N1CCN(C(=O)c3ccccc3)CC1)cn2COP(=O)(O)O [fostemsavir]
Mean change from baseline, msec ddQTcF (healthy volunteers [1]; FTR 1,200 mg q.d. (A), day 7, 0.5 hour): –7.44 msec
Mean change from baseline, msec ddQTcF (healthy volunteers [1]; FTR 1,200 mg q.d. (A), day 7, 1 hour): –7.25 msec
Mean change from baseline, msec ddQTcF (healthy volunteers [1]; FTR 1,200 mg q.d. (A), day 7, 2 hour): –6.78 msec
Mean change from baseline, msec ddQTcF (healthy volunteers [1]; FTR 1,200 mg q.d. (A), day 7, 3 hour): –7.54 msec
Mean change from baseline, msec ddQTcF (healthy volunteers [1]; FTR 1,200 mg q.d. (A), day 7, 4 hour): –3.37 msec
Mean change from baseline, msec ddQTcF (healthy volunteers [1]; FTR 1,200 mg q.d. (A), day 7, 5 hour): –0.49 msec
Mean change from baseline, msec ddQTcF (healthy volunteers [1]; FTR 1,200 mg q.d. (A), day 7, 6 hour): –4.52 msec
Mean change from baseline, msec ddQTcF (healthy volunteers [1]; FTR 1,200 mg q.d. (A), day 7, 8 hour): –6.87 msec
Mean change from baseline, msec ddQTcF (healthy volunteers [1]; FTR 1,200 mg q.d. (A), day 7, 10 hour): 0.76 ms
Mean change from baseline, msec ddQTcF (healthy volunteers [1]; FTR 1,200 mg q.d. (A), day 7, 11.5 hour): –5.31 msec
Mean change from baseline, msec ddQTcF (healthy volunteers [1]; FTR 1,200 mg q.d. (A), day 7, 14 hour): –7.05 msec
Mean change from baseline, msec ddQTcF (healthy volunteers [1]; FTR 1,200 mg q.d. (A), day 7, 15 hour): –3.84 msec
Mean change from baseline, msec ddQTcF (healthy volunteers [1]; FTR 1,200 mg q.d. (A), day 7, 16 hour): –1.48 msec
Mean change from baseline, msec ddQTcF (healthy volunteers [1]; FTR 1,200 mg q.d. (A), day 7, 22.25 hour): –3.18 msec
Mean difference vs. placebo (90% CI), msec ddQTcF (healthy volunteers [1]; FTR 1,200 mg q.d. (A–D), day 7, 0.5 hour): 0.10 (–1.98, 2.18) msec
Mean difference vs. placebo (90% CI), msec ddQTcF (healthy volunteers [1]; FTR 1,200 mg q.d. (A–D), day 7, 1 hour): 0.51 (–1.57, 2.58) msec
Mean difference vs. placebo (90% CI), msec ddQTcF (healthy volunteers [1]; FTR 1,200 mg q.d. (A–D), day 7, 2 hour): 3.84 (1.75, 5.93) msec
Mean difference vs. placebo (90% CI), msec ddQTcF (healthy volunteers [1]; FTR 1,200 mg q.d. (A–D), day 7, 3 hour): 2.49 (0.40, 4.57) msec
Mean difference vs. placebo (90% CI), msec ddQTcF (healthy volunteers [1]; FTR 1,200 mg q.d. (A–D), day 7, 4 hour): 3.66 (1.58, 5.75) msec
Mean difference vs. placebo (90% CI), msec ddQTcF (healthy volunteers [1]; FTR 1,200 mg q.d. (A–D), day 7, 5 hour): 4.18 (2.11, 6.26) msec
Mean difference vs. placebo (90% CI), msec ddQTcF (healthy volunteers [1]; FTR 1,200 mg q.d. (A–D), day 7, 6 hour): 4.27 (2.19, 6.34) msec
Mean difference vs. placebo (90% CI), msec ddQTcF (healthy volunteers [1]; FTR 1,200 mg q.d. (A–D), day 7, 10 hour): 3.94 (1.86, 6.01) msec
Mean difference vs. placebo (90% CI), msec ddQTcF (healthy volunteers [1]; FTR 1,200 mg q.d. (A–D), day 7, 11.5 hour): 1.61 (–0.48, 3.69) msec
Mean difference vs. placebo (90% CI), msec ddQTcF (healthy volunteers [1]; FTR 1,200 mg q.d. (A–D), day 7, 14 hour): –0.10 (–2.18, 1.972) msec
Mean difference vs. placebo (90% CI), msec ddQTcF (healthy volunteers [1]; FTR 1,200 mg q.d. (A–D), day 7, 15 hour): 0.30 (–1.78, 2.38) msec
Mean difference vs. placebo (90% CI), msec ddQTcF (healthy volunteers [1]; FTR 1,200 mg q.d. (A–D), day 7, 16 hour): 0.04 (–2.04, 2.12) msec
Mean difference vs. placebo (90% CI), msec ddQTcF (healthy volunteers [1]; FTR 1,200 mg q.d. (A–D), day 7, 22.25 hour): 0.29 (–1.79, 2.36) msec
Mean change from baseline, msec ddQTcF (healthy volunteers [1]; FTR 2,400 mg b.i.d. (B), day 7, 0.5 hour): –6.04 msec
Mean change from baseline, msec ddQTcF (healthy volunteers [1]; FTR 2,400 mg b.i.d. (B), day 7, 1 hour): –6.15 msec
Mean change from baseline, msec ddQTcF (healthy volunteers [1]; FTR 2,400 mg b.i.d. (B), day 7, 2 hour): –6.90 msec
Mean change from baseline, msec ddQTcF (healthy volunteers [1]; FTR 2,400 mg b.i.d. (B), day 7, 3 hour): –3.67 msec
Mean change from baseline, msec ddQTcF (healthy volunteers [1]; FTR 2,400 mg b.i.d. (B), day 7, 4 hour): 1.64 ms
Mean change from baseline, msec ddQTcF (healthy volunteers [1]; FTR 2,400 mg b.i.d. (B), day 7, 5 hour): 6.50 ms
Mean change from baseline, msec ddQTcF (healthy volunteers [1]; FTR 2,400 mg b.i.d. (B), day 7, 6 hour): 0.18 ms
Mean change from baseline, msec ddQTcF (healthy volunteers [1]; FTR 2,400 mg b.i.d. (B), day 7, 8 hour): –3.46 msec
Mean change from baseline, msec ddQTcF (healthy volunteers [1]; FTR 2,400 mg b.i.d. (B), day 7, 10 hour): 1.51 ms
Mean change from baseline, msec ddQTcF (healthy volunteers [1]; FTR 2,400 mg b.i.d. (B), day 7, 11.5 hour): –3.88 msec
Mean change from baseline, msec ddQTcF (healthy volunteers [1]; FTR 2,400 mg b.i.d. (B), day 7, 14 hour): –1.65 msec
Mean change from baseline, msec ddQTcF (healthy volunteers [1]; FTR 2,400 mg b.i.d. (B), day 7, 15 hour): 4.45 ms
Mean change from baseline, msec ddQTcF (healthy volunteers [1]; FTR 2,400 mg b.i.d. (B), day 7, 16 hour): 8.59 ms
Mean change from baseline, msec ddQTcF (healthy volunteers [1]; FTR 2,400 mg b.i.d. (B), day 7, 22.25 hour): 0.16 ms
Mean difference vs. placebo (90% CI), msec ddQTcF (healthy volunteers [1]; FTR 2,400 mg b.i.d. (B–D), day 7, 0.5 hour): 1.50 (–0.63, 3.62) msec
Mean difference vs. placebo (90% CI), msec ddQTcF (healthy volunteers [1]; FTR 2,400 mg b.i.d. (B–D), day 7, 1 hour): 1.61 (–0.51, 3.73) msec
Mean difference vs. placebo (90% CI), msec ddQTcF (healthy volunteers [1]; FTR 2,400 mg b.i.d. (B–D), day 7, 2 hour): 3.72 (1.60, 5.84) msec
Mean difference vs. placebo (90% CI), msec ddQTcF (healthy volunteers [1]; FTR 2,400 mg b.i.d. (B–D), day 7, 3 hour): 6.36 (4.23, 8.48) msec
Mean difference vs. placebo (90% CI), msec ddQTcF (healthy volunteers [1]; FTR 2,400 mg b.i.d. (B–D), day 7, 4 hour): 8.67 (6.55, 10.79) msec
Mean difference vs. placebo (90% CI), msec ddQTcF (healthy volunteers [1]; FTR 2,400 mg b.i.d. (B–D), day 7, 5 hour): 11.18 (9.05, 13.30) msec
Mean difference vs. placebo (90% CI), msec ddQTcF (healthy volunteers [1]; FTR 2,400 mg b.i.d. (B–D), day 7, 6 hour): 8.96 (6.84, 11.10) msec
Mean difference vs. placebo (90% CI), msec ddQTcF (healthy volunteers [1]; FTR 2,400 mg b.i.d. (B–D), day 7, 8 hour): 5.33 (3.21, 7.46) msec
Mean difference vs. placebo (90% CI), msec ddQTcF (healthy volunteers [1]; FTR 2,400 mg b.i.d. (B–D), day 7, 10 hour): 4.69 (2.57, 6.81) msec
Mean difference vs. placebo (90% CI), msec ddQTcF (healthy volunteers [1]; FTR 2,400 mg b.i.d. (B–D), day 7, 11.5 hour): 3.04 (0.92, 5.17) msec
Mean difference vs. placebo (90% CI), msec ddQTcF (healthy volunteers [1]; FTR 2,400 mg b.i.d. (B–D), day 7, 14 hour): 5.30 (3.18, 7.43) msec
Mean difference vs. placebo (90% CI), msec ddQTcF (healthy volunteers [1]; FTR 2,400 mg b.i.d. (B–D), day 7, 15 hour): 8.60 (6.47, 10.73) msec
Mean difference vs. placebo (90% CI), msec ddQTcF (healthy volunteers [1]; FTR 2,400 mg b.i.d. (B–D), day 7, 16 hour): 10.10 (7.98, 12.23) msec
Mean difference vs. placebo (90% CI), msec ddQTcF (healthy volunteers [1]; FTR 2,400 mg b.i.d. (B–D), day 7, 22.25 hour): 3.63 (1.51, 5.75) msec
change from placebo in baseline‐adjusted Fridericia‐corrected QTc (ddQTcF) (healthy volunteers [1]; Fostemsavir 1,200 mg b.i.d.): did not result in a clinically meaningful change
effect on heart rate, QRS or PR intervals, or waveform morphology (healthy volunteers [1]; fostemsavir 1,200 mg q.d. and 2,400 mg b.i.d.): did not have a clinically meaningful effect
upper bound of the 90% CI around ddQTcF (healthy volunteers [1]; fostemsavir 1,200 mg q.d., all time points): below 10 msec
ddQTcF upper bound of two‐sided 90% CI at maximum (healthy volunteers [1]; [8]): 6.3 ms
maximum time‐matched ddQTcF (healthy volunteers [1]; [8]): 4.3 ms
subjects with maximum QTcF between 450 and 480 msec (healthy volunteers [1]; fostemsavir 2,400 mg b.i.d.): Three
subjects with maximum change in QTcF between 30 and 60 msec (healthy volunteers [1]; fostemsavir 2,400 mg b.i.d.): Four
ddQTcF upper bound of two‐sided 90% CI at maximum (healthy volunteers [1]; [9]): 13.3 ms
maximum time‐matched ddQTcF (healthy volunteers [1]; [9]): 11.2 ms
ddQTcF upper bound of two‐sided 90% CI at maximum (healthy volunteers [1]; fostemsavir 2,400 mg b.i.d., at 5 hours post‐AM dose, listed as FTR): 13.3 (at 5 hour) msec
ddQTcF upper 90% CI boundary, model‐predicted (healthy volunteers [2]; FTR 600 mg b.i.d. + cobicistat 150 mg q.d.): ≤ 5.0 ms
ddQTcF upper 90% CI boundary, model‐predicted (healthy volunteers [2]; FTR 600 mg b.i.d. + cobicistat 150 mg q.d., listed as FTR): 5.0 ^a msec
ddQTcF upper 90% CI boundary, model‐predicted (healthy volunteers [2]; FTR 600 mg b.i.d.): ≤ 3.2 ms
ddQTcF upper 90% CI boundary, model‐predicted (healthy volunteers [2]; FTR 600 mg b.i.d., listed as FTR): 3.2 ^a msec
AE rate (healthy volunteers [3]; fostemsavir 1,200 mg q.d.): 53%
headache (healthy volunteers [3]; fostemsavir 1,200 mg q.d.): 16%
AE rate (healthy volunteers [3]; fostemsavir 2,400 mg b.i.d.): 56%
headache (healthy volunteers [3]; fostemsavir 2,400 mg b.i.d.): 35%
subjects discontinued for AEs (healthy volunteers [3]; fostemsavir 2,400 mg b.i.d. (vomiting, elevated aminotransferases, rash, headache/anxiety/dyspnea/pharyngeal edema)): five
safety data (healthy volunteers [4]): all AEs (primarily dizziness and headache) were mild and there were no relevant cardiac signals
cardiovascular abnormalities (healthy volunteers [5]): no clinically relevant cardiovascular abnormalities were observed
activity with regard to HIV‐1 tropism (HIV‐1): active regardless of HIV‐1 tropism
in vitro cross‐resistance to other antiretroviral drug classes (HIV‐1): no in vitro cross‐resistance
subjects discontinued due to QT prolongation (> 450 msec) [6]: Less than 2%
subjects discontinued due to QT prolongation (> 450 msec), number/total [6]: 7/371
Mean Cmax [7]: 2,096 ^b ng/mL
